Active and inactive are the calls of the source. No cut-off for these calls is given here.
Legend:
[1] = target: T1, Probable G-protein coupled receptor 139 (Homo sapiens, UniProt Q6DWJ6); test: Agonist activity at human GPR139 receptor expressed in HEK293 cells assessed as calcium mobilization by FLIPR assay; type: functional, cell-based
T1 sequence (Q6DWJ6 whole entry): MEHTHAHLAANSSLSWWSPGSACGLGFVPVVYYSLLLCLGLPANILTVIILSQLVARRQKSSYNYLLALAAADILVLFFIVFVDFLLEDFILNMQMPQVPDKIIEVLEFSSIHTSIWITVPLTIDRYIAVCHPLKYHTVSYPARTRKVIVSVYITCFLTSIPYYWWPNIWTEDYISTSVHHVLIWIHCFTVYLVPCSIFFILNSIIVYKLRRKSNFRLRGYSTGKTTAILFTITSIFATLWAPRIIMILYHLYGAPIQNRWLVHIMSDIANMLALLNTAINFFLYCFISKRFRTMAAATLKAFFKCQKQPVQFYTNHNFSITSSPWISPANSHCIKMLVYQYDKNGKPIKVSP

[2] = Extraction ratio in human liver microsomes at 1 uM after 1 hr by LC-MS/MS analysis; type: ADME; conditions: read-out: ERH
In short: (§1)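 Extraction ratio is in vitro microsomal clearance divided by Q, the species-specific hepatic blood flow (human or rat).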

[3] = Extraction ratio in rat liver microsomes at 1 uM after 1 hr by LC-MS/MS analysis; type: ADME; conditions: read-out: ERH; in short: as §1
[4] = Apparent permeability of the compound in MDCK cells; type: ADME, cell-based, Canis lupus familiaris; conditions: dog
In short: (§2)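 Permeability was measured in MDR1-transfected Madin Darby canine kidney (MDR1-MDCK) cells. Papp is given in units of 1 × 10–6 cm/s. The efflux ratio is Papp basal-to-apical divided by Papp apical-to-basal.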

[5] = Efflux ratio of apparent permeability from basolateral to apical side to apical to basolateral side in MDCK cells; type: ADME, cell-based, Canis lupus familiaris; conditions: dog; in short: as §2
[6] = Fraction unbound in human plasma at 0.1 to 10 uM after 6 hrs by LC-MS/MS analysis; type: ADME, cell-free
[7] = Fraction unbound in rat plasma at 0.1 to 10 uM after 6 hrs by LC-MS/MS analysis; type: ADME, cell-free
[8] = Fraction unbound in rat brain at 0.1 to 10 uM after 6 hrs by LC-MS/MS analysis; type: ADME, tissue-based
[9] = Aqueous solubility of the compound in 30 mM phosphate buffer at pH 2 after 3 days; type: physicochemical
[10] = Aqueous solubility of the compound in 30 mM phosphate buffer at pH 7 after 3 days; type: physicochemical
Cytochrome P450 1A2 = target: T2, Cytochrome P450 1A2 (Homo sapiens, UniProt P05177); test: Inhibition of CYP1A2 in human liver microsomes using phenacetin as substrate up to 10 uM by LC-MS/MS analysis; type: ADME
T2 sequence (P05177 whole entry): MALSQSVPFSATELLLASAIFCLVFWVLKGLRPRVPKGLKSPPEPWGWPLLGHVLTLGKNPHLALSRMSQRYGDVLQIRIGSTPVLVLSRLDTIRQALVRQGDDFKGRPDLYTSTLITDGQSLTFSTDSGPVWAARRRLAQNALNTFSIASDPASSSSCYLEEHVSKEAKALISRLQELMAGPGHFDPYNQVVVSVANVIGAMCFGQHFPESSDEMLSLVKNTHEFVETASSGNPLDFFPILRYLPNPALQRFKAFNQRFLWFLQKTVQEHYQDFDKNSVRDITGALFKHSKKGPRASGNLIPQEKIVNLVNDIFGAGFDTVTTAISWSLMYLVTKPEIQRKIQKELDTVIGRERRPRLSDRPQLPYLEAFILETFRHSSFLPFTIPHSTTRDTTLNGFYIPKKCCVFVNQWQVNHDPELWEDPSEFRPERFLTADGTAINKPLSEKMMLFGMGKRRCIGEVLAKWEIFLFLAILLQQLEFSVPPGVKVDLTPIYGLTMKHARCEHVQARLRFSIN

Cytochrome P450 2C8 = target: T3, Cytochrome P450 2C8 (Homo sapiens, UniProt P10632); test: Inhibition of CYP2C8 in human liver microsomes using paclitaxel as substrate up to 10 uM by LC-MS/MS analysis; type: ADME
T3 sequence (P10632 whole entry): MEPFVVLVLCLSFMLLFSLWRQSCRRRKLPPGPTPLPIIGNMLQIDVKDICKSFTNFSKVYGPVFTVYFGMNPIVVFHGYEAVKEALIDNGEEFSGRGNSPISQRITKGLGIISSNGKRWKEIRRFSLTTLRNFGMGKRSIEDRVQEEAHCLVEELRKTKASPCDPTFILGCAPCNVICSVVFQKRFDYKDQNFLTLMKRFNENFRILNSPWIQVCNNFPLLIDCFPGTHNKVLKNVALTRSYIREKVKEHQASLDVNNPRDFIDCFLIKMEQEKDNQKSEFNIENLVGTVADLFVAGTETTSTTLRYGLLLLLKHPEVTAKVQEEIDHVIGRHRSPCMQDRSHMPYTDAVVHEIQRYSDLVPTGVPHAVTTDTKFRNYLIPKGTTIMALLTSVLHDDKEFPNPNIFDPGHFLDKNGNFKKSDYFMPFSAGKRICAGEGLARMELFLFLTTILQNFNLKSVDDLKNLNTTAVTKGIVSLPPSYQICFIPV

Cytochrome P450 2C9 = Cytochrome P450 2C9 (Homo sapiens, UniProt P11712); test: Inhibition of CYP2C9 in human liver microsomes using diclofenac as substrate up to 10 uM by LC-MS/MS analysis; type: ADME
Cytochrome P450 2C9, sequence (P11712 whole entry): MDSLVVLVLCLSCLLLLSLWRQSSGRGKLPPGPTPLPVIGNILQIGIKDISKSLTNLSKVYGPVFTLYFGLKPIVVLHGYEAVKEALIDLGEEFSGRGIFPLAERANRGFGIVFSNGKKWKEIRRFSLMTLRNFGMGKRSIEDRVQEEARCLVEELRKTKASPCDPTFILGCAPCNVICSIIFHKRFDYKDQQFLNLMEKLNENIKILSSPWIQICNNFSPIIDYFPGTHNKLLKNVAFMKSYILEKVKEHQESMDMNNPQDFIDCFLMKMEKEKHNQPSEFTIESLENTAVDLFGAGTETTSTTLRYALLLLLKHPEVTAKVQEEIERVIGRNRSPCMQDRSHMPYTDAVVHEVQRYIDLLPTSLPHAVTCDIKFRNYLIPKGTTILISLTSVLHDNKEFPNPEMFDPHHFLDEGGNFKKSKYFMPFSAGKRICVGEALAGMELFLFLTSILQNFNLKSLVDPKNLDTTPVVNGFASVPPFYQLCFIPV

Cytochrome P450 2C19 = Cytochrome P450 2C19 (Homo sapiens, UniProt P33261); test: Inhibition of CYP2C19 in human liver microsomes using S-mephenytoin as substrate up to 10 uM by LC-MS/MS analysis; type: ADME
Cytochrome P450 2C19, sequence (P33261 whole entry): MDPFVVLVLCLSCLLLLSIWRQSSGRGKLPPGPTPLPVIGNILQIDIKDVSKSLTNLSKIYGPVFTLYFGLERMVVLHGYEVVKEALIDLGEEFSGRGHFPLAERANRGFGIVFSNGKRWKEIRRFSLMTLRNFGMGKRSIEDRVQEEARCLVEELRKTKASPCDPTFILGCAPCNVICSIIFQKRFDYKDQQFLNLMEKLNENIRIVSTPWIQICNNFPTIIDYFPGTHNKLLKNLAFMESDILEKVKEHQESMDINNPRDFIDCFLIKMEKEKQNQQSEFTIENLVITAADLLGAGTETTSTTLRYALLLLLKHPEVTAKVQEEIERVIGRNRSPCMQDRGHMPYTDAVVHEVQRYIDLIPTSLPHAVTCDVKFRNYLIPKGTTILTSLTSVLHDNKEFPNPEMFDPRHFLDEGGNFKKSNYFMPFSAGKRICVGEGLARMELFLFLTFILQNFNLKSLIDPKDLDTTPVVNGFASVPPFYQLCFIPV

Cytochrome P450 2D6 = Cytochrome P450 2D6 (Homo sapiens, UniProt P10635); test: Inhibition of CYP2D6 in human liver microsomes using dextromethorphan as substrate up to 10 uM by LC-MS/MS analysis; type: ADME
Cytochrome P450 2D6, sequence (P10635 whole entry): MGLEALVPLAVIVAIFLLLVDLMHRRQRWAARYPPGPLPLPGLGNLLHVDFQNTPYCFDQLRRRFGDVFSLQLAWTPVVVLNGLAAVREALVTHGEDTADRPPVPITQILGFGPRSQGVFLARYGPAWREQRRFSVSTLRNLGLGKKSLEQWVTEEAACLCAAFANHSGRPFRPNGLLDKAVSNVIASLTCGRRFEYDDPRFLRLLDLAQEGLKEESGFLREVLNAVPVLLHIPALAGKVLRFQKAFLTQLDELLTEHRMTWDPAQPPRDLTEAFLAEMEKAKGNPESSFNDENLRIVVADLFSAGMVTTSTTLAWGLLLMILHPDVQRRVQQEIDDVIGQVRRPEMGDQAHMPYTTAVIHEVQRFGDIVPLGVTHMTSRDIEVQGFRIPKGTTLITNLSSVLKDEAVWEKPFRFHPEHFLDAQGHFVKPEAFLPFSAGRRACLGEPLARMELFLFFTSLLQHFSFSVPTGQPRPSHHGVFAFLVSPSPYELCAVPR

Cytochrome P450 3A4 = Cytochrome P450 3A4 (Homo sapiens, UniProt P08684); test: Inhibition of CYP3A4 in human liver microsomes using midazolam as substrate up to 10 uM by LC-MS/MS analysis; type: ADME
Cytochrome P450 3A4, sequence (P08684 whole entry): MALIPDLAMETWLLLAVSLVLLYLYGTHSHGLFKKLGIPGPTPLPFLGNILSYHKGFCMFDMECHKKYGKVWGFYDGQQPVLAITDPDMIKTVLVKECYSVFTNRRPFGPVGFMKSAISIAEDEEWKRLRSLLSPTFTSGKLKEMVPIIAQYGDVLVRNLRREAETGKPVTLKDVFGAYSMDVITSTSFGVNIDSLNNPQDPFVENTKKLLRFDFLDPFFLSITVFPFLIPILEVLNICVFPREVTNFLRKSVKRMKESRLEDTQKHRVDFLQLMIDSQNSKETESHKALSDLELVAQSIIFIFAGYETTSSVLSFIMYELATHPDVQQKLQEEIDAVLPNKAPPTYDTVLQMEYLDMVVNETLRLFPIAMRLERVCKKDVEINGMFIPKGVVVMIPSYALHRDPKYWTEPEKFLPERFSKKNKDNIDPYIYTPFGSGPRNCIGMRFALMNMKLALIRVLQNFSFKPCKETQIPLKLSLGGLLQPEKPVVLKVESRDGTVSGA

[11] = target: T4, Protein Gpr142 (Rattus norvegicus) (UniProt F1LWD8); test: Agonist activity at rat GPR142 receptor
T4 sequence (whole entry): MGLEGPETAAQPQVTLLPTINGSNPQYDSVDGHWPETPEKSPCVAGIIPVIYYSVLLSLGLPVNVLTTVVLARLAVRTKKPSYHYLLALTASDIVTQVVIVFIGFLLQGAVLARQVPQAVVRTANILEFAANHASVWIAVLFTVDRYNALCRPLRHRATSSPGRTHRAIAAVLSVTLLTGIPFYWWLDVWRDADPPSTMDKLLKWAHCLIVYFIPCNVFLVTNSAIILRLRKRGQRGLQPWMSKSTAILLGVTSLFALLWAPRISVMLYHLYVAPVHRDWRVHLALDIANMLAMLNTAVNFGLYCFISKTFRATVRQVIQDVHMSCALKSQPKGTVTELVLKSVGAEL

[12] = Oral bioavailability in Sprague-Dawley rat at 5 mg/kg; type: ADME, organism-based; conditions: in vivo
[13] = Cmax in Sprague-Dawley rat at 5 mg/kg, po; type: ADME, organism-based; design: dose 5 mg/kg, route oral; conditions: in vivo
[14] = Clearance in Sprague-Dawley rat at 1 mg/kg, iv; type: ADME, organism-based; conditions: in vivo
[15] = Half life in Sprague-Dawley rat at 1 mg/kg, iv; type: ADME, organism-based; conditions: in vivo
[16] = Volume of distribution at steady state in Sprague-Dawley rat at 1 mg/kg, iv and 5 mg/kg, po; type: ADME, organism-based; conditions: in vivo, read-out: Vdss
[17] = AUC in Sprague-Dawley rat at 1 mg/kg, iv and 5 mg/kg, po; type: ADME, organism-based; conditions: in vivo
[18] = Ratio of drug level in brain to plasma in Sprague-Dawley rat at 1 mg/kg, iv and 5 mg/kg, po; type: ADME, organism-based; conditions: read-out: BPR
[19] = target: T5, Probable G-protein coupled receptor 139 (Homo sapiens) (UniProt Q6DWJ6); test: Total binding affinity to human GPR139 receptor expressed in CHO-TRex cells at 10 nM after 60 mins by scintillation counting; type: cell-based
T5 sequence (whole entry): T1 sequence (Q6DWJ6 whole entry)
In short: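 Whole CHO-TRex cells stably expressing human GPR139 were incubated with 10 nM of the tritiated ligand to measure total binding. Nonspecific binding was defined by blocking with 10 μM of an unlabelled reference GPR139 agonist. Specific binding was taken as total minus nonspecific.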

C[C@H](NC(=O)CNC(=O)c1ccccc1)c1ccccc1
EC50 [1]: 162 nM

C[C@H](NC(=O)CNC(=O)c1cc(Cl)cc(Cl)c1)c1ccccc1
EC50 [1]: 46 nM

C[C@H](NC(=O)CNC(=O)c1ccc(Cl)c(Cl)c1)c1ccccc1
EC50 [1]: 193 nM

C[C@H](NC(=O)CNC(=O)c1ccc(Cl)cc1)c1ccccc1
EC50 [1]: 118 nM

C[C@H](NC(=O)CNC(=O)c1cccc(C(F)(F)F)c1)c1ccccc1
EC50 [1]: 52 nM

C[C@H](NC(=O)CNCc1cccc(Cl)c1)c1ccccc1
EC50 [1]: > 10000 nM

COc1cc(OC)cc(C(=O)NCC(=O)N[C@@H](C)c2ccccc2)c1
EC50 [1]: 32 nM

CC(NC(=O)CSC(=O)c1ccccc1)c1ccccc1 (stereo not given)
EC50 [1]: 670 nM

C[C@H](NC(=O)CNC(=O)c1cccc(Cl)c1Cl)c1ccccc1
EC50 [1]: 52 nM

COc1cc(OC)cc(C(=O)NNC(=O)Nc2cccc3ccccc23)c1
EC50 [1]: 43 nM

COc1cccc(C(=O)N[C@@H](C)C(=O)N[C@@H](C)c2ccccc2)c1
EC50 [1]: 66 nM

COc1cccc(C(=O)N[C@H](C)C(=O)N[C@@H](C)c2ccccc2)c1
EC50 [1]: 440 nM

C[C@@H](NC(=O)CNC(=O)c1cccc(Cl)c1)c1ccccc1
EC50 [1]: 2100 nM

C[C@H](NC(=O)CNC(=O)c1cc(Cl)cc(Br)c1)c1ccccc1
EC50 [1]: 78 nM

C[C@H](NC(=O)CNC(=O)c1cc(Cl)ccc1Cl)c1ccccc1
EC50 [1]: 40 nM

COc1cccc(C(=O)NCC(=O)N[C@@H](C)c2ccccc2)c1
EC50 [1]: 33 nM | hepatic extraction ratio at 1 h, 1 µM [2]: 0.3 | hepatic extraction ratio at 1 h, 1 µM [3]: 0.8 | Papp [4]: 16 ×10⁻⁶ cm/s | efflux ratio [5]: 5.5 | fraction unbound at 6 h, up to 10 µM [6]: 0.14 | fraction unbound at 6 h, up to 10 µM [7]: 0.36 | fraction unbound at 6 h, up to 10 µM [8]: 0.16 | solubility at 72 h [9]: > 35 µM | solubility at 72 h [10]: > 35 µM | inhibition (INH) (Cytochrome P450 1A2): Not Active | inhibition (INH) (Cytochrome P450 2C8): Not Active | inhibition (INH) (Cytochrome P450 2C9): Not Active | inhibition (INH) (Cytochrome P450 2C19): Not Active | inhibition (INH) (Cytochrome P450 2D6): Not Active | inhibition (INH) (Cytochrome P450 3A4): Not Active

C[C@H](NC(=O)CNC(=O)c1cccc(F)c1)c1ccccc1
EC50 [1]: 54 nM

COc1cccc(C(=O)N[C@@H](CO)C(=O)N[C@@H](C)c2ccccc2)c1
EC50 [1]: 283 nM

C[C@H](NC(=O)CNC(=O)c1ccccc1Cl)c1ccccc1
EC50 [1]: 150 nM

C[C@H](NC(=O)CNC(=O)c1cc(F)cc(Cl)c1)c1ccccc1
EC50 [1]: 24 nM

C[C@H](NC(=O)CNC(=O)c1cccc(OC(F)(F)F)c1)c1ccccc1
EC50 [1]: 46 nM

C[C@H](NC(=O)CNC(=O)c1cccc(Cl)c1)c1ccccc1
hepatic extraction ratio at 1 h, 1 µM [2]: 0.3 | hepatic extraction ratio at 1 h, 1 µM [3]: 0.4 | Papp [4]: 32 ×10⁻⁶ cm/s | efflux ratio [5]: 1.7 | fraction unbound at 6 h, up to 10 µM [6]: 0.1 | fraction unbound at 6 h, up to 10 µM [7]: 0.25 | fraction unbound at 6 h, up to 10 µM [8]: 0.09 | solubility at 72 h [9]: > 35 µM | solubility at 72 h [10]: > 35 µM | inhibition (INH) (Cytochrome P450 1A2): Not Active | inhibition (INH) (Cytochrome P450 2C8): Not Active | inhibition (INH) (Cytochrome P450 2C9): Not Active | inhibition (INH) (Cytochrome P450 2C19): Not Active | inhibition (INH) (Cytochrome P450 2D6): Not Active | inhibition (INH) (Cytochrome P450 3A4): Not Active | Activity [11]: inactive | bioavailability [12]: 49% | Cmax [13]: 317 ng/mL | clearance [14]: 53 mL/min/kg | half-life [15]: 2.5 h | Vd [16]: 2.1 L/kg | AUC [17]: 683 ng·h/mL | Kp [18]: 1.2 | Activity [19]: Active

Cc1cccc(C(=O)NCC(=O)N[C@@H](C)c2ccccc2)c1
EC50 [1]: 24 nM

C[C@H](NCCNC(=O)c1cccc(Cl)c1)c1ccccc1
EC50 [1]: > 10000 nM

C[C@H](NC(=O)CNC(=O)c1cccc(C#N)c1)c1ccccc1
EC50 [1]: 59 nM

COc1cccc(C(=O)N[C@@H](Cc2ccccc2)C(=O)N[C@@H](C)c2ccccc2)c1
EC50 [1]: 10000 nM

COc1cccc(C(=O)NCC(=O)N[C@H](C)c2ccccc2)c1
EC50 [1]: 1700 nM
